Test results published in ChEMBL document CHEMBL1141653, “New bis(2-aminoimidazoline) and bisguanidine DNA minor groove binders with potent in vivo antitrypanosomal and antiplasmodial activity” (J Med Chem, 2008).
The source made the active and inactive calls. The calls are words filed in the database; no cut-off is given here.

Legend:
[1] = Selectivity index, ratio of IC50 for rat L6 cells to IC50 for Trypanosoma brucei rhodesiense STIB900; format: functional
Method in brief: (§1)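 Ratio of the IC₅₀ on L-6 rat skeletal myoblasts to the parasite IC₅₀. Cytotoxicity measured in RPMI 1640 with L-glutamine and 10% FBS, serial dilutions 90 to 0.123 µg/mL, duplicate. After 72 h, Alamar blue (resazurin) added for 2 h. Fluorescence read at ex 536 / em 588 nm.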

Plasmodium falciparum = test: Antiplasmodial activity against Plasmodium falciparum K1 in [3H]hypoxanthine incorporation assay; format: functional, organism-based; conditions: K1, 72 h
Method in brief: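 K1 erythrocytic stages in RPMI 1640 without hypoxanthine with AlbuMax, human A⁺ red cells at 2.5% hematocrit, 0.3% parasitemia. Compounds taken from 10 mg/mL DMSO stock, tested as serial doubling dilutions at 37 °C in 4% CO₂/3% O₂/93% N₂. After 48 h, ³H-hypoxanthine (0.5 µCi) added for 24 h more; incorporation by scintillation counting. IC₅₀ from sigmoidal curves.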

L6 = test: Cytotoxicity against rat L6 cells; format: cell-based
[2] = test system: Trypanosoma brucei rhodesiense; test: Antitrypanosomal activity against Trypanosoma brucei rhodesiense STIB900; format: functional, organism-based
Method in brief: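 Bloodstream forms (10⁴ per well) in MEM with 15% heat-inactivated horse serum, 25 mM HEPES, 2-mercaptoethanol, hypoxanthine. 3-fold serial dilutions from 90 to 0.123 µg/mL, in duplicate. Incubation 72 h at 37 °C, 5% CO₂. Resazurin then added for 2–4 h more. Fluorescence read at ex 536 / em 588 nm.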

Ferriprotoporphyrin IX [3] = test: Inhibition of ferriprotoporphyrin 9 biomineralization; format: functional
Method in brief: (§2)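 β-Hematin formation: hemin chloride (0.5 mg/mL in DMSO) with 0.5 M sodium acetate pH 4.4 and drug dilutions, 37 °C for 18–24 h. Pellet washed with DMSO, dissolved in 0.1 N NaOH, A405 read. Percent inhibition relative to solvent control. IC₅₀ derived, or percent inhibition at 1 mg/mL (highest concentration) given when no IC₅₀.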

[4] = Selectivity index, ratio of IC50 for rat L6 cells to IC50 for Plasmodium falciparum K1; format: functional; method in brief: as §1
[5] = Binding affinity for DNA assessed as thermal melting temperature
Method in brief: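 Thermal melting of poly(dA)·poly(dT): DNA at 40 µM base with compound at 12 µM (ratio 0.3) in MES 0.01 M / EDTA 0.001 M buffer, pH 6.25. A260 followed from 20 to 95 °C at 0.5 °C/min. Value is ΔTm.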

Mus musculus = test: Toxicity in Plasmodium berghei ANKA infected NMRI mice (Mus musculus) at 50 mg/kg, intraperitoneally for 4 days; format: organism-based; design: dose 50 mg/kg, route intraperitoneal; conditions: in vivo, ip, 96 h
Method in brief: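 Toxicity recorded in the P. berghei ANKA model. Female NMRI mice (20–22 g), three per group, infected iv with 2 × 10⁷ parasitized erythrocytes. Compound in DMSO diluted 10-fold in water, dosed ip at 4, 24, 48 and 72 h post-infection. Survival followed up to 30 days after infection.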

Ferriprotoporphyrin IX [6] = test: Inhibition of ferriprotoporphyrin 9 biomineralization at 1 mg/ml; format: functional; method in brief: as §2
[7] = test system: Trypanosoma brucei rhodesiense; test: Antitrypanosomal activity against Trypanosoma brucei rhodesiense STIB900 infected NMRI mouse assessed as survival of animals administered at 20 mg/kg, ip after 4 days; format: functional; conditions: route intraperitoneal
Method in brief: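 Mice infected ip with 2 × 10⁴ bloodstream forms of T. b. rhodesiense STIB900. Groups of four treated ip on days 3–6, untreated control group. Parasitemia checked every second day to day 14, then twice weekly to day 60. Deaths recorded for mean survival time. Surviving aparasitemic mice at 60 days counted as cured.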

[8] = test system: Trypanosoma brucei rhodesiense; test: Antitrypanosomal activity against Trypanosoma brucei rhodesiense STIB900 infected NMRI mouse assessed as number of cured animals at 20 mg/kg, ip after 4 days; format: functional, organism-based; design: dose 20 mg/kg
Method in brief: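 Mice infected ip with 2 × 10⁴ STIB900 bloodstream forms. Groups of four treated ip on days 3–6, with an untreated control group. Parasitemia checked every second day to day 14, then twice weekly to day 60. Mice surviving and aparasitemic at 60 days counted as cured.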

| SMILES | IC50 (Plasmodium falciparum) [µM] | IC50 [2] [µM] | IC50 (Ferriprotoporphyrin IX [3]) [µM] | ΔTm [5] [°C] | Ratio IC50 [1] | IC50 (L6) [µM] | Ratio IC50 [4] | Activity (Mus musculus) | inhibition (Ferriprotoporphyrin IX [6]) [%] | Survival [7] [days] | Activity [8] |
| --- | --- | --- | --- | --- | --- | --- | --- | --- | --- | --- | --- |
| CCOC(CNC(=N)Nc1ccc(Nc2ccc(NC(=N)NCC(OCC)OCC)cc2)cc1)OCC | 0.113 | 0.228 | 162 | 13.6 | >767 | > 175 | >1548 |  |  |  |  |
| Cl.N=C(N)Nc1ccc(C2CCN(c3ccc(NC(=N)N)cc3)CC2)cc1 | 0.041 | 0.217 |  | 30 | 111 | 24 | 585 | Toxic | 0 |  |  |
| Cl.c1cc(C2CCN(c3ccc(NC4=NCCN4)cc3)CC2)ccc1NC1=NCCN1 | 0.011 | 0.038 |  | 35 | 3474 | 132 | 12000 |  | 0 | >47.25 |  |
| Cl.O=C(Nc1ccc(NC2=NCCN2)cc1)Nc1ccc(NC2=NCCN2)cc1 | 0.028 | 0.122 | 393 | 31 | 852 | 104 | 3714 |  |  | >60 | Active |
| Cl.Cl.N=C(N)Nc1ccc(NC(=O)c2ccc(NC(=N)N)cc2)cc1 | 0.055 | 0.036 |  | 40.1 | 319 | 11.5 | 209 |  | 0 | >60 | Active |
| Cl.Cl.O=C(Nc1ccc(NC2=NCCN2)cc1)c1ccc(NC2=NCCN2)cc1 | 0.028 | 0.025 | 705 | 47.1 | 7720 | 193 | 6893 |  |  | >60 | Active |
| CC(C)(C)OC(=O)/N=C(/NC(=O)OC(C)(C)C)Nc1ccc(Nc2ccc(N/C(=N\C(=O)OC(C)(C)C)NC(=O)OC(C)(C)C)cc2)cc1 | 0.077 | 0.47 |  |  |  | 3.7 | 48 |  | 45 |  |  |
| N=C(N)Nc1ccc2c(c1)Cc1ccc(NC(=N)N)cc1C2 | 0.0088 | 0.05 |  | 31.1 | 15 | 0.73 | 83 | Toxic | 0 |  |  |
| CC(C)(C)OC(=O)N1CCN(C(=O)OC(C)(C)C)C1=Nc1ccc(Nc2ccc(N=C3N(C(=O)OC(C)(C)C)CCN3C(=O)OC(C)(C)C)cc2)cc1 | 0.059 | 0.048 | 171 |  |  | 9.8 | 166 |  |  |  |  |
| c1cc2c(cc1NC1=NCCN1)Cc1cc(NC3=NCCN3)ccc1-2 | 0.0115 | 0.0049 | 491 | 44.1 | 17020 | 83.4 | 7252 |  |  |  |  |
| c1cc2c(cc1NC1=NCCN1)Cc1ccc(NC3=NCCN3)cc1C2 | 0.0186 | 0.06 | 161 | 33.2 | 620 | 37.2 | 2000 |  |  | >60 | Active |
| CCCCC[P+](CCCCC)(CCCCC)Cc1ccc(C(=O)c2ccc(C[P+](CCCCC)(CCCCC)CCCCC)cc2)cc1.[Br-].[Br-] | 0.053 | 0.414 | 219 | 1.2 | 29 | 11.8 | 223 |  |  |  |  |
| c1cc(NC2=NCCN2)ccc1CCc1ccc(NC2=NCCN2)cc1 | 0.016 | 0.054 |  | 31.2 | 646 | 34.9 | 2181 |  | 0 | >60 | Active |
| O=C(c1ccc(NC2=NCCN2)cc1)c1ccc(NC2=NCCN2)cc1 | 0.129 | 2.05 | 117 |  |  | > 214 | >1658 |  |  |  |  |

The next lines start with results.

| IC50 (Plasmodium falciparum) [µM] | IC50 [2] [µM] | IC50 (Ferriprotoporphyrin IX [3]) [µM] | ΔTm [5] [°C] | SMILES | Ratio IC50 [1] | IC50 (L6) [µM] | Ratio IC50 [4] | Activity (Mus musculus) | inhibition (Ferriprotoporphyrin IX [6]) [%] | Survival [7] [days] | Activity [8] |
| --- | --- | --- | --- | --- | --- | --- | --- | --- | --- | --- | --- |
| 0.019 | 0.045 |  | 26.1 | N=C(N)Nc1ccc(CCc2ccc(NC(=N)N)cc2)cc1 | 24 | 1.09 | 57 | Toxic | 0 |  |  |
| 0.035 | 0.102 |  | 20.1 | N=C(N)Nc1ccc(Sc2ccc(NC(=N)N)cc2)cc1 | 26 | 2.66 | 76 |  | 0 |  |  |
| 0.018 | 0.022 |  | 29.6 | N=C(N)Nc1ccc(Nc2ccc(NC(=N)N)cc2)cc1 | 30 | 0.65 | 36 |  | 0 |  |  |
| 0.046 | 0.196 |  | 22.1 | N=C(N)Nc1ccc(Oc2ccc(NC(=N)N)cc2)cc1 | 8 | 1.64 | 36 |  | 0 |  |  |
| 0.032 | 0.161 |  | 15 | N=C(N)Nc1ccc(Cc2ccc(NC(=N)N)cc2)cc1 | 17 | 2.8 | 88 |  | 0 |  |  |
| 0.607 | 0.538 | 686 | 23 | Cl.N=C(N)Nc1ccc(NC(=S)Nc2ccc(NC(=N)N)cc2)cc1 | 29 | 15.5 | 26 |  |  |  |  |
| 0.096 | 0.187 |  | 24.1 | Cl.N=C(N)Nc1ccc(NC(=O)Nc2ccc(NC(=N)N)cc2)cc1 | >1256 | > 235 | >2547 | Toxic | 0 |  |  |
